Screening results from PubChem BioAssay.
MBD2 inh – inhibitors of human MBD2 binding to methylated oligonucleotide; Q9UBB5; TR-FRET; inhibition, % at 4.4 µM; 370,000 tested, 0.31% active; in the data active = inhibition above about 13%
UHRF1 binding – blocks human UHRF1 binding to methylated DNA. UHRF1 binding to methylated oligo, TR-FRET. inhibition, % at 4.4 µM. 370,000 tested, 0.75% active; in the data active = inhibition above about 21%;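 also: UHRF1 SRA domain binding a hemimethylated CpG hairpin DNA probe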
PRMT1 inh – blocks human protein arginine methyltransferase 1; Q99873; recombinant PRMT1, activity-based probe fluorescence polarization; inhibition, % at 2.79 µM; 370,000 tested, 1.3% active;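 active = inhibition above about 21% made by adding two undisclosed values, limit read from the data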
ABHD5-PLIN5 inh – inhibitors of human ABHD5-perilipin-5 interaction; 360,000 tested, 0.78% active; AID 602281; Split G. princeps luciferase complementation, luminescence, 4 h; inhibition, % at 4 µM;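 active = inhibition above the mean inhibition across every tested compound plus 3 SD, cut at about 22% in these data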
RBBP9 inh – blocks human serine hydrolase RBBP9 | O75884 | recombinant RBBP9, FP-Rh probe fluorescence polarization | inhibition, % at 7.94 µM | 220,000 tested, 0.2% active;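 active = inhibition above the campaign mean of all tested compounds plus 3 SD, cut at about 14% in these data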
Target sequence (O75884 whole entry, looked up): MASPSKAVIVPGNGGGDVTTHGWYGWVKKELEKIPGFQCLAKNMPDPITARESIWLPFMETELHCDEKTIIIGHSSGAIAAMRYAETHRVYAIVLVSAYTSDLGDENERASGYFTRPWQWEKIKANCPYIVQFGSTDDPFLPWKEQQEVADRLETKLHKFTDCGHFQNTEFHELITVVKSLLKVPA
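Test system: recombinant human RBBP9. Quantity: 2.5 µM RBBP9 dispensing solution, before mixing. Detection: FP readout at 525/598 nm. Reagent: Serine-hydrolase probe FP-Rh, 375 nM pre-mixing. Measure: % inhibition. Control set: DMSO-treated enzyme wells and wells lacking RBBP9. Buffer or medium: Tris-NaCl-Pluronic buffer, pH 8.0. Times: preincubation 30 min plus labeling 45 min at 25 °C.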
LEDGF integ inh – blocks HIV-1 LEDGF/p75-dependent DNA integration | TR-FRET IN-LEDGF/p75 DNA integration, Eu/Cy5 | inhibition, % at 3.7 µM | 370,000 tested, 0.64% active | AID 743269;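 active = inhibition above the screen-wide mean plus 3 SD, cut at about 13% in these data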;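 also: signal is the Cy5 over europium emission ratio at 671 and 618 nm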
ABHD5-PLIN5 conf – ABHD5-PLIN5 interaction inhibition, confirmed; shares compounds with ABHD5-PLIN5 inh; biochemical ABHD5-PLIN5 interaction, luminescence; inhibition, % at 4 µM; 2,200 tested, 67% active; AID 651612; in the data active = inhibition above about 23%
HNF4 counter – active in HNF4 split-luciferase counter-screen for ABHD5-PLIN5 inhibitors; shares compounds with ABHD5-PLIN5 inh; HNF4 dimerization, luminescence, biochemical; inhibition, % at 4 µM; 2,200 tested, 77% active; AID 651674;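 active = mean inhibition across replicate wells exceeding the computed hit threshold, cut at about 13% in these data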;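 also: light from luciferase halves that rejoin when HNF4 fusion proteins dimerize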
Each line names hits and unclear results; the compound was inactive in the other large screens (follow-up assays come after a bar, where shown). In the library only some 3.1% were active in any assay of this set; here they are far more common.

CC1CCN(C(CC(=O)c2ccccc2)C(=O)c2ccccc2)CC1 (centres undefined)	PRMT1 inh 72, ABHD5-PLIN5 inh 42 (no result: RBBP9 inh) | ABHD5-PLIN5 conf 64 | HNF4 counter 103
CN(C)CC(C(=O)Cc1ccccc1)c1ccccc1 (centres undefined)	ABHD5-PLIN5 inh 37 (no result: RBBP9 inh) | ABHD5-PLIN5 conf inactive | HNF4 counter 92
CCOC(=O)[C@]12Cc3ccc(C)cc3[C@H]1N(C1CCCCC1)C(=O)c1cc(OC)ccc12	ABHD5-PLIN5 inh 43 (no result: RBBP9 inh) | ABHD5-PLIN5 conf 41 | HNF4 counter 46
CN(C)c1ccc(/C=C/[N+](=O)[O-])cc1	ABHD5-PLIN5 inh 71 | ABHD5-PLIN5 conf 85 | HNF4 counter 82
C/C(=N\Nc1ccccc1)c1c(O)[nH]c(=O)[nH]c1=O	none
CCC(C)(O)C(=O)OC1C(=O)OC2CC3C(C)=CC(O)C(O)C3(C)C3C4(O)OCC23C1C(C)C4O (centres undefined)	none (no result: RBBP9 inh)
C/C(=C\c1ccc(N(C)C)cc1)[N+](=O)[O-]	ABHD5-PLIN5 inh 65 | ABHD5-PLIN5 conf 99 | HNF4 counter 98
CN(C)P(=O)(N(C)C)N1CC1	none (no result: RBBP9 inh)
CCOc1ccc(-n2c(O)c(/C=C3\C=Nc4ccccc43)c(=O)[nH]c2=O)cc1	ABHD5-PLIN5 inh 29 (no result: RBBP9 inh) | ABHD5-PLIN5 conf inactive | HNF4 counter 38
O=C1NC(=O)C(=Cc2ccc(Sc3ccccc3)o2)C(=O)N1	ABHD5-PLIN5 inh 23 | ABHD5-PLIN5 conf 96 | HNF4 counter 103
O=C1NC(=O)C(=Cc2ccc(OCCOc3ccc([N+](=O)[O-])cc3)cc2)C(=O)N1	none
CN(C)c1ccc(CCN2CCOCC2)cc1	none (no result: RBBP9 inh)
Cc1c(C=C2C(=O)NC(=O)NC2=O)c(=O)n(-c2ccccc2)n1C	none
O=C(c1ccccc1)C(CN1CCCC1)c1ccccc1 (centres undefined)	none
Cc1ccc(C2C(=O)NC(=O)NC2=O)cc1	none (no result: RBBP9 inh)
CCCCCCCSc1cc(OC)c(CCN(C)C)cc1OC	ABHD5-PLIN5 inh 28 | ABHD5-PLIN5 conf inactive | HNF4 counter inactive
C[C@@H]1CN([C@@H](C)CO)C(=O)CCCn2nncc2CO[C@@H]1CN(C)C(=O)Oc1ccccc1	none (no result: RBBP9 inh)
O=C(O)C1C(C(=O)O)C2(Cl)C(Cl)=C(Cl)C1(Cl)C2(Cl)Cl (centres undefined)	none (no result: RBBP9 inh)
CC(C)(O)/C=C/C(=O)C(C)(O)C1C(O)CC2(C)C3CC=C4C(C=C(O)C(=O)C4(C)C)C3(C)C(=O)CC12C (centres undefined)	ABHD5-PLIN5 inh 42 (no result: RBBP9 inh) | ABHD5-PLIN5 conf 68 | HNF4 counter 50
O=C1NC(=O)C(=Cc2ccc(-c3ccc(S(=O)(=O)N4CCOCC4)cc3)o2)C(=O)N1	ABHD5-PLIN5 inh 33 (no result: RBBP9 inh) | ABHD5-PLIN5 conf 91 | HNF4 counter 93
COc1ccccc1-n1c(O)c(/C=C2\C=Nc3ccccc32)c(=O)[nH]c1=O	ABHD5-PLIN5 inh 29 (no result: RBBP9 inh) | ABHD5-PLIN5 conf 24 | HNF4 counter 28
O=c1c2ccccc2[se]n1-c1ccccc1	PRMT1 inh 95, ABHD5-PLIN5 inh 81 | ABHD5-PLIN5 conf 88 | HNF4 counter 110
CC[C@]12CCN(CC3(O)CC3)C(Cc3ccc(O)cc31)C2(C)C	none (no result: ABHD5-PLIN5 inh, RBBP9 inh)
CC1(C)CCCN1CCC(C(N)=O)(c1ccccc1)c1ccccc1	none (no result: RBBP9 inh)
CN1c2ccc(Br)cc2[C@@H]2NCC[C@@H]2[C@@H]1CO	none (no result: ABHD5-PLIN5 inh, RBBP9 inh)
COC[C@H]1OC(=O)c2coc3c2[C@@]1(C)C1=C(C3=O)[C@@H]2CCC(=O)[C@@]2(C)C[C@H]1OC(C)=O	ABHD5-PLIN5 inh 26 (no result: RBBP9 inh) | ABHD5-PLIN5 conf inactive | HNF4 counter 69
CN1C[C@H](O)[C@H]2C[C@@H]1c1ccccc1O2	none (no result: ABHD5-PLIN5 inh, RBBP9 inh)
O=C1NC(=O)N(c2ccccc2F)C(=O)/C1=C/c1ccc(Oc2ccc([N+](=O)[O-])cn2)cc1	ABHD5-PLIN5 inh 24 | ABHD5-PLIN5 conf 69 | HNF4 counter 47
